Screening data: PubChem, several laboratories
TNF necrop inh: blocks TNF-alpha induced death of Jurkat FADD-/- cells; Jurkat FADD-/- TNF necroptosis rescue, ATP luminescence, 24 h; 0 = TNF only, 100 = no-TNF cells; activation (protection from cell death), % at 10 µM; hit rate 0.068% among 220,000; AID 463075;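 active means activation, meaning protection from cell death, of at least 50% relative to plate controls; inactive means activation below 50%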;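 further: necroptosis triggered by 40 ng/mL TNF-alpha added together with compound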
zVAD death inh: L929 zVAD cell death inhibition; L929 zVAD necroptosis rescue, ATP luminescence, 24 h; with zVAD 60 µM; viability rescue, % at 10 µM; hit rate 0.38% among 220,000; AID 1377;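 active means activation, scaled between plate controls, above about 75%, limit read from the data; inactive means activation under that limit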;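 further: 0% = zVAD with DMSO and 100% = DMSO alone without zVAD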
Pf gamet viab: inhibitors of late stage P. falciparum gametocyte viability; P. falciparum stage V gametocytes, ATP luminescence, 24 h; inhibition, % at 10.9 µM; hit rate 0.065% among 150,000; AID 743093;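 active means inhibition above the mean plus 3 SD of compounds within the control limits, set per campaign, cut at about 38% in these data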;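 further: 0% = DMSO wells and 100% = medium only without gametocytes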
Wee1 stabilizer: inhibitors of human Wee1 degradation | P30291 | AID 1321 | hit rate 1.2% among 220,000 | reporter increase, % at 5 µM | HeLa Luc-Wee1K328M stability, luciferase luminescence; 100% = proteasome inhibitor MG132 effect;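 active means activation above the mean of all tested compounds plus 3 SD, set per screening run, cut at about 8.8% in these data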;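 further: cells exposed to compound for 20 h before luminescence read; 0% = DMSO alone and 100% = MG132 at 30 µM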
Mdm2 ligase inh: Mdm2 E3 ligase (human) inhibition; Q00987; hit rate 0.11% among 210,000; signal enhancement, % at 5 µM; cell-based MDM2 ubiquitination luciferase reporter, 2 h; 0 = plate control, 100 = twice control, blank-subtracted;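 active means signal enhancement of 30% or more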;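 further: luminescence tracks abundance of the self-degrading MDM2-luciferase fusion protein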
Target sequence (Q00987 whole entry, looked up, the tested form may be a part): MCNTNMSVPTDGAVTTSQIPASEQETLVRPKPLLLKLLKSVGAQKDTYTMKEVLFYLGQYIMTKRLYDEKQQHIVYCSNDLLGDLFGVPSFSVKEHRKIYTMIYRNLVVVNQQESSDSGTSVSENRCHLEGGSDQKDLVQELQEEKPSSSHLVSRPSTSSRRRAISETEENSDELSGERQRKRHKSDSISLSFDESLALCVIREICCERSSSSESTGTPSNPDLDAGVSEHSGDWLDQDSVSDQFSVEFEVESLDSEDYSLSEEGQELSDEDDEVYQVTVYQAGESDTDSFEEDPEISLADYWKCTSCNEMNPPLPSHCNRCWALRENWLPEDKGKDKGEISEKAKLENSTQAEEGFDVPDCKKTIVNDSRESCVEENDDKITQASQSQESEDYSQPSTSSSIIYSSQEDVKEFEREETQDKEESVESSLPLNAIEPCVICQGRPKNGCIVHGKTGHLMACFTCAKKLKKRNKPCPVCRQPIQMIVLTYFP
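system = mammalian cells stably expressing self-ubiquitinating, self-degrading MDM2 E3–luciferase fusion | quantity = 2000 cells per well seeded | incubation = 4 h cell settling then 2 h compound exposure, 37 °C | signal = SteadyLite luminescence, 15 min reagent step | benchmarks = plate control and blank wells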
* = called active by the depositor; nt = not tested or not shown. Most compounds without a hit are left out; they make up all but 1.6% or so of the library.

SMILES	TNF necrop inh	zVAD death inh	Pf gamet viab	Wee1 stabilizer	Mdm2 ligase inh
CN(Cc1ccccc1)CC(O)COc1ccc(CNCCOc2cccnc2)cc1 (centres undefined)	1	0	-8	-3	4
Cc1cccc(NC2=C(NCCO)C(=O)c3ccccc3C2=O)c1	0	-1	19	9.3*	-17
COc1ccccc1NC(NC(=O)c1ccco1)C(=O)c1ccccc1 (centres undefined)	1	0	nt	-2	-3
CCOC(=O)Cc1c(C)[nH]n(-c2ccccc2)c1=O	2	0	12	-3	-10
COc1cccc(CN2CCN(Cc3ccc(C#CC(C)(C)O)s3)CC2CCO)c1 (centres undefined)	1	1	7	10*	-6
CN(CCC#N)C(=O)COC(=O)c1c2c(nc3ccccc13)/C(=C/c1ccco1)CC2	-1	2	-11	10*	-10
Nc1ccc2nn(-c3ccccc3)nc2c1	-3	1	nt	4	4
[O-][n+]1ccccc1SC/C=C/c1ccccc1	-2	-1	4	10*	-16
CC12CCC(c3c(CO)nn(-c4ccccc4)c31)C2(C)C (centres undefined)	-2	0	5	10*	-12
COC(=O)/C=C/C(=O)N1CCN(c2cccc(Cl)c2)CC1	-7	2	nt	1	-14
O=C(O)CC12CC3CC(C1)CC(n1ncc(NCc4ccccc4Cl)c(Cl)c1=O)(C3)C2	1	1	-27	0	-98
Cc1ccc(NC(=S)NC(=O)c2ccccc2)cc1NC(=S)NC(=O)c1ccccc1	1	1	nt	1	-8
O=C(N/N=C/c1coc2ccccc2c1=O)c1ccccc1	0	1	-27	0	-13
CN(C(=O)COC(=O)c1cc([N+](=O)[O-])ccc1Sc1ccccc1)C1CCS(=O)(=O)C1 (centres undefined)	0	1	-22	-3	-10
COC(=O)Cn1cnc2ccccc2c1=O	1	0	5	-1	-25
CCOC(=O)CCC(=O)c1c(C)oc2ccc(OC)cc12	-2	0	-19	-3	2
Cc1cc2cc(C)c(SCC(=O)NCc3ccco3)nc2cc1C	0	0	-11	-4	31*
O=C(/C=C/c1ccco1)Nc1cccc(C(=O)Nc2ccccc2C(=O)O)c1	1	1	11	11*	-4
Cc1ccc2[nH]c(=O)c(C(c3nnnn3C(C)(C)C)N3CCN(C(=O)c4ccco4)CC3)cc2c1 (centres undefined)	-3	0	12	2	-1
COc1ccccc1CNc1nc(-c2cc(C)n(C)c2C)cs1	-1	0	nt	0	-15
O=C(c1ccc(Cl)cc1)C1CCN(C(=O)c2ccccc2F)CC1	nt	nt	8	nt	nt
CCOc1ccccc1-c1nc(-c2ccc(C)nc2OC)no1	-1	0	nt	9.5*	5
Cc1ccc(Cc2cnc(NC(=O)C3=NCCN3)s2)cc1	-1	8	4	1	-2
C1CCCN(CCCCN2CCCCCC2)CC1	0	0	nt	4	6
CCn1c(CNC(=O)Cc2ccc(OC)cc2)nnc1SCC(=O)Nc1nccs1	-1	0	nt	11*	-6
SMILES	TNF necrop inh	zVAD death inh	Pf gamet viab	Wee1 stabilizer	Mdm2 ligase inh
COc1ccccc1CNC(=O)c1ccc(S(=O)(=O)N(C)C)cc1	0	0	nt	-2	0
COCCNS(=O)(=O)c1cccn1-c1ncc(C(F)(F)F)cc1Cl	0	1	nt	-2	-13
CCOC(=O)c1c(C)nc2sc3c(=O)n(-c4ccc(C(C)=O)cc4)nnc3c2c1-c1ccc(Cl)cc1	-24	0	nt	-2	-8
Cc1ncsc1C(=O)N1N=C2/C(=C/c3ccccc3)CCCC2C1c1ccccc1 (centres undefined)	-6	0	nt	-3	-9
CC(=O)N1CCN(S(=O)(=O)c2cccc(C(=O)OCC(=O)N3CC(=O)Nc4ccccc43)c2)CC1	0	3	-8	0	-13
C=C(C)c1cccc(C(C)(C)NC(=O)N(Cc2ccccc2)Cc2ccco2)c1	1	0	nt	16*	-4
COc1cc(/C=C2\COC/C(=C\c3cc(OC)c(OC)c(OC)c3)C2=O)cc(OC)c1OC	9	14	-5	127*	69*
S=C1NCN(CCc2ccccc2)CN1	1	0	19	-2	-4
CC(C)c1ccc2[nH]c(O)c(N=NC(=O)c3cccc(S(=O)(=O)Nc4cccc(Cl)c4)c3)c2c1	1	0	8	11*	nt
O=C(Cn1cnc2ccccc2c1=O)NCCC(=O)N1CCN(Cc2ccccc2)CC1	-1	0	8	1	34*
O=C(C1=C[C@H](C2CC2)C[C@H](OCCCCO)O1)N1CCN(Cc2ccccc2)CC1	1	-1	16	5	nt
Cn1nnnc1SCC1=C(C(=O)O)N2C(=O)C(NC(=O)C3CC3c3ccccc3)C2SC1 (centres undefined)	-1	0	-60	11*	-9
CCc1ccc2nc(Nc3nc(COC)cc(=O)[nH]3)nc(C)c2c1	-7	0	6	-1	-2
CC(C)(Cl)C1Cc2cc3ccc(=O)oc3cc2O1 (centres undefined)	-3	1	7	0	-1
Fc1cccc(CNc2ncnc3ccc(-c4ccc5c(c4)OCO5)cc23)c1	nt	nt	26	nt	nt
CCOc1ccc(N2C(=O)CC(N3CCN(c4ccccc4F)CC3)C2=O)cc1 (centres undefined)	0	2	-18	14*	-12
CCN(CC)/C(=N/S(=O)(=O)c1ccc(C)cc1)c1ccccc1	0	0	nt	10.0*	5
O=C(NC1c2ccccc2-c2ccccc21)N1CCOCC1	2	1	-14	-3	2
O=C(CCc1ccccc1)NCCC1=CCCCC1	1	0	-6	-3	-13
COc1ccc2nc(NC(=O)C3CCN(S(=O)(=O)c4cccc5nsnc45)CC3)sc2c1	-6	77*	nt	4	-7
Cc1ccc(-c2nnn(CC(=O)N(CC3CCCO3)C(C(=O)NC3CCCC3)c3ccc(O)cc3)n2)o1 (centres undefined)	0	1	21	10*	-13
COC(=O)CC1C(=O)NCCN1C(=O)c1sc2ccccc2c1Cl (centres undefined)	1	0	-4	-4	-20
CCN(CC)C(=S)SSC(=S)N(CC)CC	-23	72	nt	1	nt
Cc1ccc(C)c(NC(=O)c2cc3ccccn3n2)c1	-1	0	nt	-1	-15
Cc1ccc(-c2nc3cc(NC(=O)C(C)C)ccc3o2)cc1	-1	1	8	25*	-16
O=C(NCc1ccccc1)c1ccccc1OCC(=O)N1CCCCC1	-1	0	-3	1	-17
Cc1ccc(S(=O)(=O)CCC(=O)Nc2ccc3nc(C)sc3c2)cc1	-3	3	-11	11*	-5
Cc1cccc2nc(COc3ccc4ccccc4c3Br)cn12	-1	-1	6	11*	nt
